Source: PubChem
Sampled rows, rich in hits. Any-hit rate of the full collection: about 1.9%.
Calb FLC: affects C. albicans growth with fluconazole. AID 1979. growth inhibition, % (no concentration beside the values). 0.57% of 300,000 active. C. albicans CaCi-2 (fluconazole-resistant clinical isolate) + fluconazole, Alamar Blue growth, 48 h;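 active = growth inhibition above about 58% in most replicates, limit read from the data, passing the limit was not always enough; inconclusive = exactly half the replicates above a set limit; inactive = most replicates below a set limit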;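 also: all wells also contain fluconazole at 8 µg/ml as a sub-toxic cotreatment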
procasp3 activ: activates human procaspase-3; P42574; recombinant procaspase-3 D3A, Ac-DEVD-pNA absorbance 405 nm; activation, % at 8.5 µM; 0.11% of 330,000 active;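 active = activation above the mean of all tested compounds plus 3 SD, cut at about 21% in these data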
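Evaluation: percent activation relative to control range; Material: Procaspase-3 D3A mutant, all three cleavage aspartates alanine; Compound: single dose, 8.5 µM nominal compound, 0.8% DMSO; Replication: one well per compound; Signal: absorbance at 405 nm, 0 and 120 min; Schedule: 1 h preincubation plus 2 h reaction at 25 °C.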
Neddylation inh: cullin neddylation inhibition; P61081+Q13564; TR-FRET cullin neddylation, biochemical; inhibition, % at 25 µM; 0.58% of 360,000 active; AID 651699; in the data active = inhibition above about 36%
Target sequence (P61081 whole entry, looked up): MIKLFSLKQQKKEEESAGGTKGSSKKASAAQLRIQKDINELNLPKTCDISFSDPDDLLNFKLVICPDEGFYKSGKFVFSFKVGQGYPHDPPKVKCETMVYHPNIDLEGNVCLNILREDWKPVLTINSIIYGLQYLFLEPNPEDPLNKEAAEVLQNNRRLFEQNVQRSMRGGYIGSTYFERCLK
Target sequence (Q13564 whole entry, looked up): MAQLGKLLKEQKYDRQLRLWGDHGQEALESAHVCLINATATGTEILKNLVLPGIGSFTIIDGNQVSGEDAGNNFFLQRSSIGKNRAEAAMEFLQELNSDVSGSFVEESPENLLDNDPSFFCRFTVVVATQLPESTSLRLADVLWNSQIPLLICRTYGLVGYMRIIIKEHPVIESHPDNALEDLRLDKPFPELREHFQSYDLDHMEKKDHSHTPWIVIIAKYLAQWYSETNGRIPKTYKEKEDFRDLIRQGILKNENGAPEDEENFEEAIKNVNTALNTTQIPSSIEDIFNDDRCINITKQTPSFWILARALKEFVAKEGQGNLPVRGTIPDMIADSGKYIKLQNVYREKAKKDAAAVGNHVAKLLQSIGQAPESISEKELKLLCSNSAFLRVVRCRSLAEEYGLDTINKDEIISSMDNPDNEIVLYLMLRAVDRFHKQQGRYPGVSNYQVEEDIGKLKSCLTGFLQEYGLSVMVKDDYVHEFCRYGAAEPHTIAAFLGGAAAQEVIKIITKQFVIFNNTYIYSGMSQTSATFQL
HIF activator: HIF pathway transcriptional activation; 0.32% of 300,000 active; activation, % at 7.5 µM (by protocol); U2OS HRE-luciferase reporter, luminescence; normalized: DMSO 0%, desferrioxamine 100%; AID 1910;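 active = mean activation of at least 10% of the iron chelator positive control signal, with at least half of replicates also reaching 10%; inconclusive = mean and replicate majority disagree about reaching 10%; inactive = mean and most replicates under 10%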
proCasp7 act: activates human procaspase-7, counter-screen for procaspase-3 activators; activation, % at 8.5 µM; 0.093% of 330,000 active; P55210; AID 463210; recombinant procaspase-7, Ac-DEVD-pNA absorbance 405 nm; D23A/D198A/D206A triple mutant, cannot self-cleave; scale: DMSO 0, 5 µM enzyme 100;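 active = percent activation above the screen-wide mean plus 3 SD, cut at about 25% in these data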
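Replicates: singlicate. Assay system: Procaspase-7 triple mutant (PC-7 D3A). Signal: 405 nm absorbance of p-nitroaniline. Times: 1 h preincubation, 2 h reaction. Buffer or medium: Zinc-free HEPES pH 7.4 with 300 mM NaCl, 0.01% Triton X-100. Also added: DEVD-pNA substrate. Benchmarks: DMSO wells as 0%, DMSO with 5 µM added PC-7 as 100%.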
FXN GAA850 act: frataxin GAA850 promoter activation. HEK293 lucGAA850 FXN promoter luciferase reporter, 24 h; percent of 10 µM SAHA response. activation, % at 6 µM. 0.56% of 360,000 active. AID 540364;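 active = activation above the average of all compounds screened plus 3 SD, cutoff fixed separately per campaign, cut at about 7.5% in these data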
GAA30 counter: activates GAA30 frataxin promoter, counter-screen for GAA850 activators; shares compounds with FXN GAA850 act; AID 588350; 66% of 1,900 active; activation, % at 6 µM; HEK293 lucGAA30 FXN promoter luciferase, 24 h; DMSO = 0%, 5 µM ipriflavone = 100%;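 active = mean activation above the mean of solvent-only control wells plus 3 SD, cut at about 22% in these data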;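 also: counterscreen of GAA850 promoter hits where activity marks nonselective or luminescence artifacts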
GAA850 confirm: GAA850 FXN promoter activation confirmation. HEK293 lucGAA850 FXN promoter luciferase reporter, 24 h; 100% = activation by SAHA. AID 588351. activation, % at 6 µM. 86% of 1,900 active. shares compounds with FXN GAA850 act;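 active = mean activation above a set limit taken from the primary screen, cut at about 8% in these data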
Numbers stand for hits; n = inactive; u = inconclusive; x = no result given.

SMILES	Calb FLC	procasp3 activ	Neddylation inh	HIF activator	proCasp7 act	FXN GAA850 act	GAA30 counter	GAA850 confirm
Cc1cccc(C2CC(c3ccccc3)Nc3ncnn32)c1 (stereo not drawn)	n	n	n	n	n	19	n	9.6
Clc1ccc(-c2csc(Nc3ccccc3)[n+]2Cc2ccco2)c(Cl)c1	n	x	n	n	x	7.9	83	37
C=CCN(CC(=O)NC1CCCC1)C(=O)C(=O)Nc1ccc2c(c1)OCCO2	n	n	n	n	n	n	x	x
COc1ccccc1OCCNC(=O)CCNC(=O)c1ccccc1OC	x	n	n	x	n	n	x	x
COCCNC(=O)C1(C)CCCN(Cc2c(C)nn(-c3ccccc3)c2C)C1 (stereo not drawn)	x	x	n	x	x	n	x	x
CCOc1ccc(NC(=O)CSc2nc3ccsc3c(=O)n2CCCCCC(=O)O)cc1	x	x	n	x	x	n	x	x
CC(C)(C)N1C(=O)[C@H]2[C@@H](c3ccc(Br)cc3)N3C(=O)N(c4ccccc4)C(=O)[C@@]3(Cc3ccccc3)[C@H]2C1=O	n	n	n	n	n	9.9	n	14
CC(=O)OC[C@@H]1CN(Cc2ccccc2)C[C@H](n2cnc3c(NC4CCCC4)ncnc32)O1	x	x	n	x	x	n	x	x
Cc1cccc(Nc2nc(N)c(C#N)c(CC#N)c2C#N)c1	n	n	n	n	n	8.2	27	17
O=C(NN1CCOCC1)c1cccc(COc2cccc(Br)c2)c1	n	n	n	n	n	8.0	90	37
CCN1C(=O)[C@@H]2[C@@H](c3ccc(-c4ccc(C(C)=O)cc4)cc3)N3CCCC[C@@]3(C(=O)OC)[C@@H]2C1=O	n	n	n	n	n	n	x	x
CC(=O)c1cnc2cc(-c3ccc(C)cc3)nn2c1C	n	n	n	n	n	11	128	42
CC[C@@]12C(=O)N(c3cccc(F)c3)C(=O)N1[C@H](c1ccc(OC)cc1)[C@@H]1C(=O)N(C(C)(C)C)C(=O)[C@@H]12	n	n	n	n	n	11	43	18
CC(=O)C1CCCN(C(=O)c2ccc3oc(CCc4ccccc4)nc3c2)C1 (stereo not drawn)	n	n	n	n	n	n	x	x
CC(=O)c1ccc(NC(=S)N(C)C2CCN(C)CC2)cc1	n	n	n	n	n	14	22	n
CCOc1cc(C=NN=C2c3ccccc3-c3ccccc32)ccc1O	x	x	n	x	x	n	x	x
C[C@H](CO)N1C[C@H](C)[C@H](CN(C)C(=O)c2ccc3ccn(C)c3c2)OCc2cnnn2CCCC1=O	x	x	n	x	x	n	x	x
C[C@H](CO)N1C[C@H](C)[C@H](CN(C)C(=O)Nc2ccc(F)cc2)OCc2ccccc2-c2c(n(C)c3ccccc23)C1=O	x	x	n	x	x	14.4	n	9.4
Cn1ccnc1SCC(=O)Nc1cccc(C(F)(F)F)c1	n	n	n	n	n	n	x	x
Cc1sc2ccccc2c1CNC[C@H]1O[C@@H](n2cnc3c(N)ncnc32)[C@H](O)[C@@H]1O	x	n	n	x	n	n	x	x
N#Cc1cc2c(nc1SCC(N)=O)CCCCC2	n	n	n	n	n	9.6	108	38
CC(=O)N1CCN(c2ccc(NC(=O)c3ccc([N+](=O)[O-])o3)cc2Cl)CC1	n	n	n	n	n	7.7	41	28
Cc1sc2nc3c4ccccc4c(NCc4ccco4)nn3c(=O)c2c1C	x	n	x	x	n	10	105	30
COC(=O)c1ccc(C(=O)OC)c(NC(=O)C2CC(=O)N(C3CCCC3)C2)c1 (stereo not drawn)	x	x	n	x	x	n	x	x
Cc1ccc(NC(=O)C2(C)CCN2C(=O)Cc2cc(F)ccc2F)cc1 (stereo not drawn)	x	x	n	x	x	n	x	x
SMILES	Calb FLC	procasp3 activ	Neddylation inh	HIF activator	proCasp7 act	FXN GAA850 act	GAA30 counter	GAA850 confirm
CN(CC(=O)NCCc1ccc(S(N)(=O)=O)cc1)Cc1ccc(Cl)cc1Cl	n	n	n	n	n	n	x	x
Cc1ccc(C(=O)NCc2ccc3c(c2)OCO3)cc1Cl	n	n	n	n	n	n	x	x
C=CCN1CCC(=O)C(C(=O)OCC)=C1C(=O)OCC	x	x	n	x	x	n	x	x
CCC(C)N(CCNC(=O)c1ccc2c(c1)NC(=O)c1ccccc1S2)C1CCCCC1 (stereo not drawn)	n	n	n	n	n	11	n	11
CCC/C=C/c1ccc(CN2C(C(C)C)C(=O)N(Cc3cn(CC4CCCCC4)nn3)CCS2(=O)=O)cc1 (stereo not drawn)	x	x	n	x	x	7.9	n	n
O=C(COC(=O)c1cnccn1)NCCc1ccc(Cl)cc1	x	x	n	x	x	n	x	x
COC(=O)[C@]1(C)N[C@H](CN(C)C(=O)Nc2ccccc2)[C@@H]2C(=O)N(Cc3ccccc3)C(=O)[C@@H]21	x	n	n	x	n	9.4	22	9.8
COc1ccc(CC(N)c2csc(NC(=O)Nc3ccccc3Cc3ccccc3)n2)cc1 (stereo not drawn)	x	x	n	x	x	14.9	n	7.7
Cc1cccc(N=Nc2ccc(O)c3ncccc23)c1	n	n	n	n	n	12	n	n
O=C1CN(c2nc(-c3cccs3)nc3sc4c(c23)CCCC4)CCN1	n	n	x	n	n	9.3	49.3	23.0
O=C(C1CC(=O)N(c2ccc(F)c(Cl)c2)C1)N1CCOCC1 (stereo not drawn)	x	x	n	x	x	n	x	x
COC(=O)c1ccc(COC(=O)CNC(=O)c2ccc(-c3ccccc3)cc2)cc1	n	n	n	n	n	8.1	76	22
C=C1CCN([C@@H](Cc2ccccc2)C(=O)NCCCc2ccccc2)S(=O)(=O)c2ccccc21	n	n	n	n	n	n	x	x
Nc1ccccc1Nc1cccc(C(F)(F)F)c1	n	n	n	n	n	8.7	n	9.6
CCc1nc2c(OCc3ccc(F)cc3)cccn2c1N(C)C(=O)CC(C)C	x	x	n	x	x	n	x	x
O=C(c1cc(C2CCCCN2S(=O)(=O)c2cccs2)on1)N1CCOCC1 (stereo not drawn)	x	x	n	x	x	n	x	x
Cc1occc1C(=O)N/N=C/c1sc(N2CCOCC2)nc1-c1ccccc1	n	n	n	n	n	n	x	x
CC(C)(C)OC(=O)CC(S(=O)(=O)c1ccccc1)S(=O)(=O)c1ccccc1	x	x	n	x	x	18	n	42
Cc1ccc(COc2ccccc2C(=S)N2CCCC2)cc1	n	n	n	n	n	8.1	51	23
COc1ccc(OC)c(/C=C/C(=O)N2C(=O)c3cccc(N)c3C2=O)c1	n	n	x	n	n	9.2	n	8.9
